ChEMBL document CHEMBL1125728, “Dopamine autoreceptor agonists as potential antipsychotics. 2. (Aminoalkoxy)-4H-1-benzopyran-4-ones” (J Med Chem, 1991)

Columns and labels:
[1] = tested on: Mus musculus; test: Inhibition of mouse intraperitoneally.; assay type: functional; conditions: ip
Procedure, shortened: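 Inhibition of exploratory locomotor activity, scored together with motor coordination (ataxia). ED50 generated from four to five doses, with 5–12 animals per dose.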

[2] = Compound was tested for its inhibition of Sidman avoidance after peroral administration in Squirrel monkeys.; assay type: functional; conditions: po
Procedure, shortened: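 Sidman avoidance in mature squirrel monkeys, oral dosing. ED50 ± SEM generated from three doses, four animals per dose.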

[3] = tested on: Rattus norvegicus; test: Compound tested for % inhibition of DA neuronal firing at an intraperitoneal dose of 2.5 mg/kg.; assay type: functional; conditions: ip
[4] = target: T1, Adrenergic receptor alpha-1 (Rattus norvegicus, UniProt P15823+P23944+P43140); test: Compound was tested for its inhibitory effect on the binding profile in Alpha-1 adrenergic receptor using [3H]prazosin in rat brain.; assay type: tissue-based
T1 sequence (P15823 whole entry): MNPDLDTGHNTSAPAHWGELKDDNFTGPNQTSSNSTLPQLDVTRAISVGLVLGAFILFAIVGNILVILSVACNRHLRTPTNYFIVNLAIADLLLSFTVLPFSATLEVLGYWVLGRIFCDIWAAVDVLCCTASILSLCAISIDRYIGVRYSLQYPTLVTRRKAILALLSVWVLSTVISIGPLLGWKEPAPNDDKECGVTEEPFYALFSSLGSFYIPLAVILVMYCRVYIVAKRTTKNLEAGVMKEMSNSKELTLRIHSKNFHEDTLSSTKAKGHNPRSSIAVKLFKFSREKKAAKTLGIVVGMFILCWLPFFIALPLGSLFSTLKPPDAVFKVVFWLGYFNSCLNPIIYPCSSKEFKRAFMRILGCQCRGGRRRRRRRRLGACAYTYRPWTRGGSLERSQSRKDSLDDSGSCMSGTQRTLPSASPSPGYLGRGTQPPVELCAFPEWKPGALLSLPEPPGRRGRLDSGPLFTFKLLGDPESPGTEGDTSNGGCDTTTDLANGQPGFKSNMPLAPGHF
T1 sequence (P23944 whole entry): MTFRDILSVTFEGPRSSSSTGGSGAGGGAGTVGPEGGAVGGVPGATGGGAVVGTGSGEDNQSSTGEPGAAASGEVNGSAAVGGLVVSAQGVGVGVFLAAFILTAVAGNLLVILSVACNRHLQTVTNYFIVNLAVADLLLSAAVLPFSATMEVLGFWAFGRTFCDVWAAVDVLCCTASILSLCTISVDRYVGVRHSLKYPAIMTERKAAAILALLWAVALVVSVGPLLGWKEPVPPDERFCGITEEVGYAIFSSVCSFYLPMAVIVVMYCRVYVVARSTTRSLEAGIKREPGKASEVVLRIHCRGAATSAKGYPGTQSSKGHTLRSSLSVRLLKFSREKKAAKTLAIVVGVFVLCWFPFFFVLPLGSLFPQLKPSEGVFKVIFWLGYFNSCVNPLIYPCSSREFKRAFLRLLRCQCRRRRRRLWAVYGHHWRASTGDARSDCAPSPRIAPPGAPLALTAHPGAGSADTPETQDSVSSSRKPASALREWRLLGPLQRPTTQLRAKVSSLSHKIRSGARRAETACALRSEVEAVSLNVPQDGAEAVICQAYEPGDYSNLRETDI
T1 sequence (P43140 whole entry): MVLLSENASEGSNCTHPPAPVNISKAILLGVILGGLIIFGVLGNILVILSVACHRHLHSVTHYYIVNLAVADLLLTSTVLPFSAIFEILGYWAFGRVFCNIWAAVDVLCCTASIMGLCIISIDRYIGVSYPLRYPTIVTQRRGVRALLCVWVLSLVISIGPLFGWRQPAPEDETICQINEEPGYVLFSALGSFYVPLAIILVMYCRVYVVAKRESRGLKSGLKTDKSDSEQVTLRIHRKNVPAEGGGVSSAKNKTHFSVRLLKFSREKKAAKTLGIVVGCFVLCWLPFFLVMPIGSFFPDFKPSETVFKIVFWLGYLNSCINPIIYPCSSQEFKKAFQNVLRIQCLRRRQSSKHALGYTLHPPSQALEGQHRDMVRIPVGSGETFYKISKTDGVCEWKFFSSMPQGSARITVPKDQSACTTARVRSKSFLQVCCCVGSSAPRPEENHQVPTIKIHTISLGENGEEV
Procedure, shortened: (§1)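 Rat brain receptor binding with the stated radioligands. IC50 obtained by nonlinear regression from four to five concentrations. [3H]flupenthixol and [3H]N-propylnorapomorphine values come from four independent determinations each, and the [3H]haloperidol value from two experiments. Remaining ligands were determined once.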

[5] = tested on: Rattus norvegicus; test: Compound tested for its effect on reversal of 6-OHDA induced depression in rats after sc administration.; assay type: functional
Procedure, shortened: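 Rats lesioned at least 1 month earlier with 6-OHDA (20 μg icv) plus pargyline (50 mg/kg ip) and desipramine (25 mg/kg ip), giving about 90% brain DA depletion. Drug given sc, then locomotor activity recorded for 30 min from dosing. ED200 estimated from three or four doses, six rats per dose.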

[6] = target: Dopamine receptor; test: Compound was tested for inhibitory binding activity against Dopamine receptor in rat striatal membranes using [3H]HAL as the radioligand.; assay type: cell membranes, Striatum, Membrane
Procedure, shortened: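 [3H]Haloperidol displacement from rat striatal DA receptors, run in duplicate. IC50 obtained by nonlinear regression from four to five concentrations.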

[7] = target: D(2) dopamine receptor (Rattus norvegicus, UniProt P61169); test: Compound was tested for its inhibitory effect on the binding profile in Dopamine receptor D2 using [3H]haloperidol in rat brain.; assay type: tissue-based; procedure, shortened: as §1
[8] = tested on: Rattus norvegicus; test: Percentage of rats showing signs of stereotyped behavior at 30 mg/kg peroral dose and animals observed for 60 min postdose.; conditions: route oral
[9] = Compound tested for its liability for extrapyramidal side effects (EPS) in terms of no. of animals showing signs of EPS/no. of animals tested upon po administration at a dose of 80 mg/Kg; 0/3; assay type: functional
[10] = target: Serotonin 2 (5-HT2) receptor (Rattus norvegicus, UniProt P30994+P08909+P14842); test: Compound was tested for its inhibitory effect on the binding profile in 5-hydroxytryptamine 2 receptor using [3H]spiroperidol in rat brain.; assay type: tissue-based; procedure, shortened: as §1
[11] = tested on: Rattus norvegicus; test: Percentage of rats showing signs of stereotyped behavior at 17 mg/kg peroral dose and followed 1 hr later by 10 mg/kg sc of SKF-38393 and animals observed for 60 min postdose before being; assay type: functional
Procedure, shortened: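 Part 2: oral dose given to naive rats, six per dose, followed 1 h later by SKF 38393 (10 mg/kg sc). Stereotypy (repetitive rearing, head-swaying, sniffing, licking, gnawing lasting ≥5 s) rated over 60 min. Reported as percent of rats affected.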

[12] = tested on: Rattus norvegicus; test: Effect on DOPA accumulation level at an intraperitoneal dose of 30 mg/kg in rat.; assay type: functional
[13] = tested on: Rattus norvegicus; test: Compound tested for % reversal of DOPA accumulation at an intraperitoneal dose of 30 mg/kg.; assay type: functional
Procedure, shortened: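 Rats dosed 1 h before sacrifice, with GBL (750 mg/kg ip) at 30 min and NSD 1015 (100 mg/kg ip) at 25 min before sacrifice. Striatal DOPA measured by HPLC with electrochemical detection. Value is percent reversal of the GBL-induced DOPA rise.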

[14] = target: Dopamine receptor; test: Compound was tested for its inhibitory effect on the binding profile in Dopamine receptor using [3H]N-propylnorapomorphine in rat brain.; assay type: tissue-based; procedure, shortened: as §1

D(2) dopamine receptor, sequence (P61169 whole entry): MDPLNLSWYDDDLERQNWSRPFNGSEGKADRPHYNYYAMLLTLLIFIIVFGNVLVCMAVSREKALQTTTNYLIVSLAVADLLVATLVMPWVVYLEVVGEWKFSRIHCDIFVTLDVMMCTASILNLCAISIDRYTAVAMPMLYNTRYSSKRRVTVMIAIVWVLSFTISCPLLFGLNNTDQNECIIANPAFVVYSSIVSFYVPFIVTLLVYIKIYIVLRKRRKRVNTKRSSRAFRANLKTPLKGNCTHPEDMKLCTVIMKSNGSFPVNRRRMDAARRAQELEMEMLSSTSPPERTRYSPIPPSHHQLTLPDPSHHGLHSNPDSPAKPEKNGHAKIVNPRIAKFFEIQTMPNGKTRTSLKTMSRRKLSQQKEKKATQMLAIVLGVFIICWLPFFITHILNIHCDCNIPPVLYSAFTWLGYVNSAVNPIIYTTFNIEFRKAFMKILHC

IC50 [4]: 170 nM | IC50 [6]: 1000 nM | IC50 [7]: 1080 nM | IC50 [10]: 1000 nM | IC50 [14]: 59 nM
SMILES: O=c1ccoc2cc(OCCCN3CCN(c4ccccn4)CC3)ccc12
ED50 [1]: 1.3 mg/kg | ED50 [2]: 6 mg/kg | inhibition in vivo at 2.5 mg/kg [3]: 93% | ED200 [5]: > 5 mg/kg | Animals [8]: 0% | EPS [9]: 0 | Animals [11]: 0% | DOPA level [12]: 0.28 µg/g | Reversal [13]: 100%
